Converted amounts (≈) assume the structure as drawn. The source made the active and inactive calls. No cut-off for these calls is given here.
What was measured:
Pseudomonas aeruginosa [1] = assay: Antibacterial activity against Pseudomonas aeruginosa PAO1 ATCC 15692 after 18 to 20 hrs by broth microdilution test; assay type: functional
Summary of the method: (§1)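 Broth microdilution in Mueller–Hinton broth: compounds in triplicate serial dilutions from 2 mM downward, inoculum about 5 × 10⁵ cfu mL⁻¹, 18–20 h at 37 °C. MIC was taken as the lowest concentration inhibiting growth. The wild-type strain was run without glucose 6-phosphate.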

Escherichia coli [2] = assay: Antibacterial activity against Escherichia coli K-12 BW25113 after 18 to 20 hrs by broth microdilution test; assay type: functional; summary of the method: as §1
Escherichia coli [3] = assay: Antibacterial activity against Escherichia coli K-12 BW25113 after 18 to 20 hrs by broth microdilution test in presence of glucose-6-phosphate; assay type: functional
Summary of the method: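 For E. coli BW25113, broth microdilution was run with glucose 6-phosphate added. Conditions: Mueller–Hinton broth, triplicate concentrations from 2 mM downward, about 5 × 10⁵ cfu mL⁻¹ inoculum, 18–20 h at 37 °C. MIC was the lowest concentration inhibiting growth.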

Escherichia coli [4] = assay: Antibacterial activity against Escherichia coli AS19 after 18 to 20 hrs by broth microdilution test
Pseudomonas aeruginosa [5] = assay: Binding affinity to Pseudomonas aeruginosa KdsD expressed Escherichia coli at 5 mM after 2 to 3 days by STD-NMR analysis
Summary of the method: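 N-His6 Pa-KdsD was expressed in E. coli M15/pREP4 (0.5 mM IPTG, 4 h), Ni-NTA purified (>95%). Ligand at 5 mM with enzyme in PBS pH 7.0, 25 °C, sampled after 0, 2 and 3 days. STD: 50 ms Gaussian pulses, 3 s saturation, on-resonance 7.9 ppm, off-resonance 40 ppm, 2 ms T1ρ filter; free-ligand reference spectra.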

SMILES | MIC (Pseudomonas aeruginosa [1]) | MIC (Escherichia coli [2]) | MIC (Escherichia coli [3]) | MIC (Escherichia coli [4]) | Activity (Pseudomonas aeruginosa [5])
CO[C@H]1O[C@H](COP(=O)(O)O)[C@@H](O)[C@@H]1O | > 2000 µM | > 2000 µM | > 2000 µM | 250 µM (≈ 61 µg/mL) | 
CO[C@H]1O[C@H](C(=O)O)[C@@H](O)[C@@H]1O | > 2000 µM | > 2000 µM | > 2000 µM | 250 µM (≈ 44.5 µg/mL) | Active
NC(=O)[C@H](O)[C@H](O)COP(=O)(O)O |  |  |  |  | Active
CO[C@@H]1O[C@H](C(=O)O)[C@@H](O)[C@@H]1O | > 2000 µM | > 2000 µM | > 2000 µM | 250 µM (≈ 44.5 µg/mL) | Active
CC(=O)O[C@H](COP(=O)(O)O)[C@@H](O)C(=O)NO |  |  |  |  | Active
CO[C@@H]1O[C@H](COP(=O)(O)O)[C@@H](O)[C@@H]1O | > 2000 µM | > 2000 µM | > 2000 µM | 250 µM (≈ 61 µg/mL) | 
O=C(NO)[C@H](O)[C@H](O)COP(=O)(O)O |  |  |  |  | Active

Reference: ChEMBL document CHEMBL3232738, “Arabinose 5-phosphate isomerase as a target for antibacterial design: studies with substrate analogues and inhibitors” (2014)
